Compound activity as filed in PubChem.
Sampled rows, rich in hits. Any-hit rate of the full collection: about 5.1%.
STAT3 activator – STAT3 signaling activation; U3A cells, IL-6 STAT3-luciferase reporter, luminescence; 100% = signal with IL-6 EC80 alone; activation (% of control), % at 5.6 µM; actives 0.91% (n = 190,000); AID 871;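 active = activation above the screen-wide mean of compound activation plus 3 SD, cut at about 130% in these data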
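Assay system – human STAT1-deficient U3A cells with stable STAT3-luciferase reporter · Also added – IL-6 (33 ng/mL) · Schedule – compound 1 h, then IL-6 6 h at 37 °C · Technique – reporter luminescence signal · Evaluation – % activation versus median of IL-6-stimulated wells · Benchmarks – IL-6-only wells as 100% reference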
NF-kB neuron act – raises NF-kB expression in human neuronal cells; AID 1239; NF-kB reporter expression; hits give high values; actives 1.6% (n = 190,000); fold change at 12.5 µM; in the data active = fold change above about 3.3
STAT1 act – increases IFN-gamma driven STAT1 reporter signal. activation (% of control), % at 5.5 µM. NIH 3T3 STAT1-luciferase reporter, luminescence; 100% = IFN-gamma alone, no compound. actives 2.6% (n = 200,000);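 active = activation above the screen-wide mean activation plus 3 SD, cut at about 130% in these data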
STAT3 blocker – inhibitors of IL-6 induced STAT3 signaling. U3A cells, IL-6 STAT3-luciferase reporter, luminescence; host cell line lacks STAT1. inhibition, % at 5.5 µM. actives 0.89% (n = 190,000). AID 862;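 active = inhibition above the mean inhibition across all screened compounds plus 3 SD, cut at about 44% in these data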
STAT1 blocker – reduces IFN-gamma driven STAT1 reporter signal; NIH 3T3 STAT1-luciferase reporter, luminescence; inhibition, % at 5.5 µM; actives 0.35% (n = 200,000); AID 920;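 active = inhibition above a set limit, the mean inhibition across all tested compounds plus 3 SD, cut at about 34% in these data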
APP 5'UTR act – APP 5'UTR luciferase reporter activation; activation, % at 2 µM; SH-SY5Y APP 5'UTR luciferase reporter, luminescence; zero percent = DMSO vehicle wells; AID 1276; actives 1% (n = 190,000);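 active = activation above a set limit, based on mean plus 3 SD of controls, cut at about 140% in these data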
Numbers stand for hits; . = inactive; / = not tested or not shown.

SMILES	STAT3 activator	NF-kB neuron act	STAT1 act	STAT3 blocker	STAT1 blocker	APP 5'UTR act
COC(=O)/C(C#N)=C/c1ccc(OC(=O)c2ccccn2)cc1	.	.	.	.	.	.
Cc1ccc(-n2c(C)cc(/C=c3/sc4nc5ccccc5n4c3=O)c2C)cc1	.	.	.	62.6	43.1	.
Cc1ccc2oc(-c3cccc(NC(=S)NC(=O)c4cccs4)c3)nc2c1	.	.	.	.	.	.
CC(=O)N1CCN(Cc2nc3cc(NC(=O)NC4CCCCC4)ccc3n2C)CC1	.	.	.	.	.	.
Cc1nn(CC(=O)N2CCN(C)CC2)c(=O)c2ccccc12	.	.	.	.	.	.
CC(=O)Nc1ccc2sccc2c1	.	.	.	.	.	.
Cc1ccc(C(=O)Cn2cnc3ccccc3c2=O)cc1	.	.	132.9	.	.	.
Cc1cc(OCc2nc(-c3cccs3)no2)cc(C)c1Cl	.	.	.	.	.	.
O=S(=O)(C/C(=C/CO)S(=O)(=O)c1ccccc1)c1ccccc1	.	.	260	48	.	.
Cc1cc(C(=O)CSCc2nnc3n(CCC(C)C)c(=O)c4ccccc4n23)c(C)n1C	.	/	.	.	.	.
CC(=O)N1CCC2(CC1)CC(=O)c1cc(OCC(=O)N3CCOCC3)ccc1O2	.	.	.	.	.	.
Cn1c(N)c(C(=O)COC(=O)CC(NC(=O)c2ccccc2Cl)c2ccccc2)c(=O)n(C)c1=O (configuration not stated)	.	.	.	.	.	.
CCOc1ccc(-n2nnnc2-c2nc3ccccc3s2)cc1	.	.	140	.	.	.
O=c1[nH]c2ccc(Cl)cc2c(O)c1-c1ccccc1	.	.	.	83	45	.
N=c1c2c(n(Cc3ccc([N+](=O)[O-])cc3)c3c1CCC3)CCCC2	.	.	.	.	.	.
O=C1CC(c2ccccc2)CC(O)=C1C=Nc1ccccc1 (configuration not stated)	.	.	.	.	.	.
CC(C)(C)c1ccc(/C=C/C(=O)NC2=NCCS2)cc1	.	.	.	.	.	183.8
O=[N+]([O-])c1cccc(-c2nnc(-c3ccc4c(c3)OCO4)o2)c1	.	.	141.0	.	.	.
Fc1ccc(-c2csc(N3CCC(c4ccccc4)C3)n2)cc1 (configuration not stated)	.	3.9	147	.	.	.
CC(=O)Nc1ccc(-c2cn3ccsc3n2)cc1	.	3.38	136.3	.	.	.
Cc1noc(C)c1COc1cccc(C(=O)NC(C)(C)C)c1	.	.	.	.	.	.
CCC(C)N(C)C(=O)c1cc2ccccc2c(-c2ccccc2Cl)n1 (configuration not stated)	.	.	.	.	.	.
COC(=O)CCC(=O)COc1ccc(OC)cc1C#N	.	.	130	.	.	.
Cc1nnc(SCC(=O)c2cc(C)n(C3CC3)c2C)s1	.	.	136	.	.	.
O=C(CSc1nncs1)NCCCc1ccccc1	.	.	.	.	.	.
SMILES	STAT3 activator	NF-kB neuron act	STAT1 act	STAT3 blocker	STAT1 blocker	APP 5'UTR act
COc1ccccc1/C=C/C(=O)Nc1ccc(N2CCOCC2)cc1	.	.	.	.	.	.
Cc1cc(C)n(CC(O)COc2ccc3ccccc3c2)n1 (configuration not stated)	.	.	133.4	.	.	.
O=C(/C=C/c1ccco1)c1ccc(O)cc1	.	3.3	.	.	.	.
O=C(CN(c1ccccn1)S(=O)(=O)c1ccccc1)N/N=C/c1cccc([N+](=O)[O-])c1	.	.	.	.	.	.
COc1ccc(C(CC(=O)Nc2nccs2)n2cccc2)cc1 (configuration not stated)	.	4.5	156	.	.	194
Cc1cccc(C(=O)N[C@H](C(=O)Nc2ccc(C)c(S(=O)(=O)N(C)C)c2)C(C)C)c1	.	.	.	.	.	.
C=CCn1c(-c2ccc(S(=O)(=O)N3CCOCC3)cc2)csc1=Nc1ccccc1	.	.	.	.	.	.
Cn1/c(=N/N=C/c2ccc(N3CCOCC3)cc2)sc2ccccc21	.	.	129.0	.	.	.
Cc1ccc(Nc2ncnc3ccccc23)cc1	.	.	129.7	.	.	149.3
Cc1ccnc(NC(=O)c2cc3ccccc3oc2=O)c1	.	5.9	144	.	.	152
CCOC(=O)COn1c(=O)c(-c2cc3ccccc3o2)[n+]([O-])c2ccccc21	151	.	142	.	.	.
COc1ccc(OC)c(/C=C/C(=O)Nc2ccc3c(c2)CCC3)c1	.	.	.	.	.	.
NC(=O)c1ccccc1NS(=O)(=O)c1ccccc1	.	.	.	.	.	.
Cc1ccc2c(c1)NC(=O)CC(c1ccccc1)=N2	.	.	.	.	.	.
CCc1nc2sccc2c(=O)n1N	.	.	.	.	.	.
CC(C)(C)c1ccc(OCCCC(=O)N2CCOCC2)cc1	.	.	132	.	.	.
CCN=c1scc(-c2ccco2)n1/N=C/c1ccc(OC)c(O)c1	.	3.99	.	.	.	181.7
Cc1ccc(C(=O)Nc2ccc3c(c2)OCCO3)o1	.	4.01	.	.	.	.
Cc1c(C#N)c(O)n(C)c(=O)c1N=Nc1ccc(S(N)(=O)=O)cc1	.	.	141.2	.	.	.
CCCCOC(=O)Nc1ccc(C(N)=O)cc1	.	.	.	.	.	.
COc1cccc(CN(C)CC(=O)Nc2ccccc2N2CCOCC2)c1OC	.	.	.	.	.	.
Cc1nc(N2CCN(S(=O)(=O)c3ccccc3C#N)CC2)c2c(-c3cccs3)csc2n1	.	.	.	.	.	.
CCOC(=O)C1=C(O)c2ccccc2C(=O)/C1=C\c1ccc(C)cc1	134	.	.	.	.	.
CCOC(=O)c1ccc2nc(NC(=O)c3cccs3)sc2c1	.	7	140	.	.	.
CC(C)c1ccc2[nH]c3nc(SCC(=O)N4CCOCC4)nnc3c2c1	.	.	131	.	.	.
SMILES	STAT3 activator	NF-kB neuron act	STAT1 act	STAT3 blocker	STAT1 blocker	APP 5'UTR act
CC(=O)c1c(C)[nH]c(C(=O)Nc2cc(C)cc(C)c2)c1C	.	.	.	.	.	.
Cc1csc2ncc(C(=O)Nc3ccccc3Cl)c(=O)n12	/	.	131	/	.	.
O=C(/C=C/c1ccccc1Cl)NCc1cccs1	.	.	131	.	.	.
CC(=O)n1nc(-c2ccccc2)nc1NCc1cccs1	.	.	.	.	.	.
Oc1ccc(N2CCN(C(=S)NCCc3ccccc3)CC2)cc1	.	4.7	.	.	.	.
Clc1ccc(OCc2cn3cccnc3n2)c2ncccc12	.	.	.	.	.	.
